Data reported in PubChem BioAssay AID624366 (Broad Institute, 2012).
Where “and” joins values, the source holds several entries; their conditions need not be identical. Identical values can stand only once. Calls of active or inactive are those of the source.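 Rule for the calls: active = signal drop with fitted AC50 no more than twice the top valid dose in every repeat run; inconclusive = mixed run calls, flat 30 to 70% drop, or poor fit; inactive = the rest.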

System: SK-MEL-5 viability, CellTiter-Glo ATP luminescence, 24 h
Assay: SK-MEL-5 parental cell viability, dose response, orthogonal assay for MITF inhibitor project, CellTiter-Glo luminescence, dry powder, set 4 (AID 624366)
In short: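 Test system – SK-MEL-5 melanoma cells, parental line of primary-screen reporter line · Buffer or medium – phenol red-free growth medium · Dosing – multiple compound doses delivered by pin transfer · Times – 24 h treatment at 37 °C, 5 min RT read · Detection – CellTiter-Glo luminescence measuring cellular ATP · Evaluation – viability via ATP level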

**Q.** How did the AC50 turn out when O=C1C(Nc2ccccc2)=C(N2CCSCC2)C(=O)c2ccccc21 was run?
**A.** > 70 µM (inactive)

**Q.** How did the AC50 turn out when COC1=C(NS(=O)(=O)c2ccccc2)C(=O)c2ccccc2C1=O was run?
**A.** 15.8 µM

**Q.** With CCN(CC)CCCNC1=C(Nc2ccccc2)C(=O)c2ccccc2C1=O as the compound, how does the AC50 read?
**A.** 24.4 µM

**Q.** How did the AC50 turn out when CC(=O)N(C)C1=C(N2CCCCC2)C(=O)c2ccccc2C1=O was run?
**A.** 6.71 µM

**Q.** Which AC50 does the source give for C=CCNC1=C(Cl)C(=O)c2ccccc2C1=O here?
**A.** 15.4 µM

**Q.** CN1CCN(C2=C(NC(=O)c3ccc(Br)cc3)C(=O)c3ccccc3C2=O)CC1 was tested. Which AC50 did it give?
**A.** 8 µM

**Q.** Which AC50 does the source give for NC1=C(NC(=O)c2ccccc2)C(=O)c2ccccc2C1=O here?
**A.** 12.3 µM

**Q.** For CCN(CC)CCNC1=C(Nc2ccccc2)C(=O)c2ccccc2C1=O, which AC50 is on record?
**A.** > 70 µM (inactive)

**Q.** Which AC50 does the source give for CCN1CCN(C2=C(NC(=O)c3ccc(Br)cc3)C(=O)c3ccccc3C2=O)CC1 here?
**A.** 11 µM

**Q.** Which AC50 does the source give for CCN1CCN(C2=C(NS(=O)(=O)c3ccc(Br)s3)C(=O)c3ccccc3C2=O)CC1 here?
**A.** > 70 µM (inactive)

**Q.** Which AC50 does the source give for O=C1C=C(NS(=O)(=O)c2ccc(Br)cc2)C(=O)c2ccccc21 here?
**A.** 10 µM

**Q.** For O=C1C=C(NS(=O)(=O)c2cccs2)C(=O)c2ccccc21, which AC50 is on record?
**A.** 9.28 µM

**Q.** CN1CCN(C2=C(NS(=O)(=O)c3ccc(Br)s3)C(=O)c3ccccc3C2=O)CC1 was tested. Which AC50 did it give?
**A.** 23.6 µM

**Q.** How did the AC50 turn out when NC1=C(NS(=O)(=O)c2ccccc2)C(=O)c2ccccc2C1=O was run?
**A.** 14 µM

**Q.** How did the AC50 turn out when O=C1C(NS(=O)(=O)c2ccc(Br)s2)=C(N2CCCCC2)C(=O)c2ccccc21 was run?
**A.** 23.9 µM

**Q.** How did the AC50 turn out when C=CCNC1=C(N(C)C(C)=O)C(=O)c2ccccc2C1=O was run?
**A.** 0.843 µM

**Q.** For CNC1=CC(=O)c2ccccc2C1=O, which AC50 is on record?
**A.** > 70 µM (inactive)

**Q.** For CN1CCN(C2=C(Nc3ccccc3)C(=O)c3ccccc3C2=O)CC1, which AC50 is on record?
**A.** 34.2 µM

**Q.** NC1=CC(=O)c2ccccc2C1=O was tested. Which AC50 did it give?
**A.** 11 µM

**Q.** How did the AC50 turn out when O=C1C=C(Nc2ccccc2)C(=O)c2ccccc21 was run?
**A.** 3.44 µM and 3.95 µM

**Q.** With COC1=C(NS(=O)(=O)c2ccc(Br)cc2)C(=O)c2ccccc2C1=O as the compound, how does the AC50 read?
**A.** 11.3 µM

**Q.** How did the AC50 turn out when O=C1C(NS(=O)(=O)c2ccc(Br)s2)=C(N2CCOCC2)C(=O)c2ccccc21 was run?
**A.** 27.6 µM

**Q.** How did the AC50 turn out when O=C(NC1=C(N2CCSCC2)C(=O)c2ccccc2C1=O)c1ccc(Br)cc1 was run?
**A.** > 70 µM (inactive)

**Q.** Which AC50 does the source give for O=C1C(Nc2ccccc2)=C(NS(=O)(=O)c2ccccc2[N+](=O)[O-])C(=O)c2ccccc21 here?
**A.** > 70 µM (inactive)

**Q.** Which AC50 does the source give for CC1CCN(CC(CS(=O)(=O)c2ccc([N+](=O)[O-])cc2)N2CCC(C)CC2)CC1 (stereo not given) here?
**A.** > 70 µM (inactive)

**Q.** With O=C1C=C(NS(=O)(=O)c2ccccc2)C(=O)c2ccccc21 as the compound, how does the AC50 read?
**A.** 5.83 µM

**Q.** With NC1=C(NS(=O)(=O)c2cccs2)C(=O)c2ccccc2C1=O as the compound, how does the AC50 read?
**A.** 11.3 µM

**Q.** With Cc1nc2ccccc2n1/N=C/c1ccc([N+](=O)[O-])s1 as the compound, how does the AC50 read?
**A.** > 70 µM (inactive)

**Q.** O=C1C(NS(=O)(=O)c2ccccc2)=C(c2ccccc2)C(=O)c2ccccc21 was tested. Which AC50 did it give?
**A.** > 70 µM (inactive)

**Q.** O=C1C(Nc2ccccc2)=C(N2CCCCC2)C(=O)c2ccccc21 was tested. Which AC50 did it give?
**A.** 25.3 µM

**Q.** Which AC50 does the source give for COC1=C(Nc2ccccc2)C(=O)c2ccccc2C1=O here?
**A.** 3.02 µM

**Q.** Which AC50 does the source give for C[C@@H](NC1=C(Nc2ccccc2)C(=O)c2ccccc2C1=O)c1ccccc1 here?
**A.** > 70 µM (inactive)

**Q.** How did the AC50 turn out when CC(=O)N(C)C1=C(N2CCN(C)CC2)C(=O)c2ccccc2C1=O was run?
**A.** 5.48 µM

**Q.** NC1=C(NS(=O)(=O)c2ccc(Br)cc2)C(=O)c2ccccc2C1=O was tested. Which AC50 did it give?
**A.** 28.1 µM

**Q.** How did the AC50 turn out when NC1=C(c2ccc(OC(F)(F)F)cc2)C(=O)c2ccccc2C1=O was run?
**A.** > 70 µM (inactive)

**Q.** How did the AC50 turn out when COC1=C(NS(=O)(=O)c2cccs2)C(=O)c2ccccc2C1=O was run?
**A.** 23.7 µM

**Q.** With C=C1C(=O)OC2C1CC/C(C)=C\CCC1(C)OC21 (stereo not given) as the compound, how does the AC50 read?
**A.** > 70 µM (inactive)

**Q.** For O=C(NC1=C(N2CCCCC2)C(=O)c2ccccc2C1=O)c1ccc(Br)cc1, which AC50 is on record?
**A.** > 70 µM (inactive)

**Q.** Which AC50 does the source give for O=C(NC1=C(N2CCOCC2)C(=O)c2ccccc2C1=O)c1ccc(Br)cc1 here?
**A.** > 70 µM (inactive)

**Q.** Which AC50 does the source give for O=C1C(Nc2ccccc2)=C(c2ccccc2)C(=O)c2ccccc21 here?
**A.** 27.3 µM
